FXIIa inh 1536 – factor XIIa (human) inhibition. P00748. purified FXIIa, Boc-QGR-AMC fluorogenic substrate, 2 h. inhibition, % at 5 µM. 220,000 compounds, 0.3% hits. AID 800; in the data active = inhibition above about 40%;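 also: 0% = enzyme with no compound and 100% = blank without enzyme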
Rce1 inh – blocks yeast Ras-converting enzyme. yeast membranes, quenched prenylated peptide cleavage fluorescence. calls only. Q03530. 290,000 compounds, 0.27% hits. AID 2563;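 active = fall in fluorescence gain of 50% or more versus controls, with final raw signal at or below 3038400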;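 also: plate controls were neutral control wells for no effect and wells lacking membranes for full effect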
Target sequence (Q03530 whole entry, looked up): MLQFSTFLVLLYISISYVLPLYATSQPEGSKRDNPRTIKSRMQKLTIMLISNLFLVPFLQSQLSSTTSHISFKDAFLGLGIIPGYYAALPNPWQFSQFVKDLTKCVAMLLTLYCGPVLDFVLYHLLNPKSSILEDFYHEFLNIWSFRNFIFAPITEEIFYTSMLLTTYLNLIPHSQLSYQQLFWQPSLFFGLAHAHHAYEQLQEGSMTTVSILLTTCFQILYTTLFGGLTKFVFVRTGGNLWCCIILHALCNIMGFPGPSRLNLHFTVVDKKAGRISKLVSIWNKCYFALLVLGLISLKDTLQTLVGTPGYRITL
hK5 inh – blocks human kallikrein 5 protease activity | Q9Y337 | recombinant hK5, fluorogenic AMC substrate cleavage | inhibition, % at 5 µM | 210,000 compounds, 0.59% hits;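 active = inhibition of 40% or more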;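 also: 0% = enzyme controls without compound and 100% = no-enzyme blanks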
Target sequence (Q9Y337 67-293 limits assumed): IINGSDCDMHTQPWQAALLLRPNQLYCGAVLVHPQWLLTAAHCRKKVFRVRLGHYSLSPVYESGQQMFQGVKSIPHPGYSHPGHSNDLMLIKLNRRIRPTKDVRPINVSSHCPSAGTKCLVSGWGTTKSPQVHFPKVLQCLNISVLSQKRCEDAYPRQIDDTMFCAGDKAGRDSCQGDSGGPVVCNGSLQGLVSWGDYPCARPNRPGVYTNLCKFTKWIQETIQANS
FXIa inh 1536 – factor XIa (human) inhibition; P03951; purified FXIa, Boc-Glu-Ala-Arg-AMC fluorogenic substrate; inhibition, % at 5 µM; 220,000 compounds, 0.14% hits;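 active = inhibition of at least 40%; inactive = inhibition below 40%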;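 also: fluorescence of freed AMC excited at 355 nm; 0% = enzyme without compound and 100% = no enzyme blank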
Thrombin inh – blocks human thrombin protease activity. P00734. alpha-thrombin, Boc-VPR-AMC fluorogenic substrate cleavage. inhibition, % at 5 µM. 220,000 compounds, 0.26% hits;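 active = inhibition at or above 40%; inactive = inhibition below 40%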;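 also: 0% = enzyme with no compound and 100% = wells without enzyme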
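Material: Human alpha-thrombin protein | Buffer or medium: pH 7.5 Tris-saline with Tween 20 | Reagent: Boc-VPR-AMC substrate, 15 µM final | Schedule: Reaction at ambient temperature | Detection: AMC fluorescence at 355 nm excitation and 460 nm emission | Evaluation: Percent inhibition scaled between no-compound controls and no-enzyme blanks | Controls: no-compound enzyme wells and no-enzyme blanks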
CTSL1 counter – cathepsin L1 inhibition, PFM18AAP counter-screen; recombinant F. hepatica cathepsin L1, Z-Leu-Arg-MCA fluorescence; inhibition, % at 5.96 µM; 300,000 compounds, 0.49% hits; AID 1906;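 active = inhibition above the mean of all tested compounds plus 3 SD, set per screening campaign, cut at about 17% in these data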;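 also: 0% = plate median of test compound wells and 100% = 1 µM Z-Phe-Ala-diazomethylketone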
* = called active by the depositor; i = inactive; ? = inconclusive; / = not tested or not shown; + = active, no number. Hits are enriched below; roughly 1.4% of the tested compounds scored in any of these assays.

SMILES	FXIIa inh 1536	Rce1 inh	hK5 inh	FXIa inh 1536	Thrombin inh	CTSL1 counter
CC(Sc1nnnn1-c1ccccc1)C(=O)Nc1ccc(Cl)cn1 (stereo unspecified)	2	i	51*	17	16	-3
CC(C)(C)OC(=O)CNC(=O)c1nc[nH]c1C(=O)NCC(=O)OC(C)(C)C	2	i	-1	-2	-4	0
COc1ccc(CN2C(=O)c3ccccc3C2C(=O)NC2CCCCCC2)c(OC)c1 (stereo unspecified)	33	i	22	31	47*	/
CC(NC(=O)OCc1ccccc1)C(=O)NCC(=O)NC(Cc1ccc(OC(C)(C)C)cc1)C(=O)OC(C)(C)C (stereo unspecified)	27	i	-7	26	5	2
CC(C)CC(NS(=O)(=O)c1ccc2c(c1)oc(=O)n2C)C(=O)N1CC=C(c2ccccc2)CC1 (stereo unspecified)	8	/	-20	1	-7	77*
Cc1ccc2nc3c(c(N)c2c1)CCN3C	/	+	/	/	/	1
COc1cc(/C=N/NC(=O)c2ccncc2)ccc1OC(=O)c1cc(OC)c(OC)c(OC)c1	/	+	/	/	/	4
Cc1cccc(NC(=O)C2CC(O)CN2C(=O)Oc2ccccc2)c1 (stereo unspecified)	/	i	/	/	/	8
CCC(NC(=O)c1cncc(Br)c1)c1ccccc1 (stereo unspecified)	/	i	/	/	/	-1
CCN1C(=O)C(O)(CC(=O)/C=C/C=C/c2ccccc2)c2ccccc21 (stereo unspecified)	3	i	5	1	-3	22*
c1ccc2c(c1)CCc1ccccc1C2=C1CCNCC1	/	i	/	/	/	-3
CC(C)(C)NC(=O)c1cc([N+](=O)[O-])ccc1N1CCCCC1	3	i	63*	6	73*	0
O=[N+]([O-])c1ccc(N2CCCC2)cc1NC1CC1	9	i	44*	9	12	6
CCCCC[n+]1cccc2c3ccccc3ccc21	-4	+	-9	-7	-11	2
COc1ccc(NC(=O)c2cc(C)no2)cc1	/	i	/	/	/	1
CCNC(=O)c1cc2c(=O)n3cccc(C)c3nc2n(CCc2ccccc2)c1=N	-25	i	-65	-14	-23	0
C/C(CC(=O)NCCCN1CCOCC1)=N\NC(=O)COc1ccc(Cl)cc1	15	i	-4	-1	2	2
Cc1nc2c(C)cccn2c(=O)c1NC(=O)c1ccc2c(c1)OCO2	/	i	/	/	/	-1
NNc1nc2ccc(F)cc2s1	36	i	43*	17	22	-3
O=C(Nc1ccc(Cc2ccncc2)cc1)c1ccco1	18	i	70*	31	40*	0
O=[N+]([O-])c1ccc(O)c(-c2cc(C(F)(F)F)nc(-c3ccccc3)n2)c1	/	i	/	/	/	5
Cc1ccc(-c2nc3ccccc3[nH]2)s1	-14	?	-9	-15	-6	4
COC(=O)Cn1c(CCC(=O)O)ccc1-c1ccccc1	5	+	-13	-1	-9	-2
COc1c2c(c(C)c3c1C(=O)OC3)O[C@@]1(C)CC[C@@]3(O)C(C)(C)OC(=O)CC[C@]3(C)[C@H]1C2	8	i	3	3	4	25*
Nc1cccc2c1C(=O)N(C(=O)c1ccco1)C2=O	15	i	9	11	47*	-3
SMILES	FXIIa inh 1536	Rce1 inh	hK5 inh	FXIa inh 1536	Thrombin inh	CTSL1 counter
CCN(C(=O)COC(=O)c1c2c(nc3ccccc13)/C(=C/c1ccccc1)CC(C)C2)C1CCS(=O)(=O)C1 (stereo unspecified)	10	i	-13	5	-6	5
CCOC(=O)c1oc2ccccc2c1COC(=O)CNC(=O)c1ccccc1OC	/	i	/	/	/	-12
O=C(NCSc1ccnc(SCNC(=O)c2ccccc2)n1)c1ccccc1	7	i	-8	-3	1	19*
CCCOC(=O)C1=C(C)NC2=C(C(=O)C(C(=O)OC)C(C)C2)C1c1ccc(N(CC)CC)cc1 (stereo unspecified)	0	/	-15	2	2	20*
COc1ccc(CCNC(=O)C(=O)NCC2CCCO2)cc1OC (stereo unspecified)	15	i	51*	3	29	-1
O=C(NCCCc1ccc(F)cc1)C1CCC(=O)N(CCCN2CCCC2=O)C1 (stereo unspecified)	/	i	/	/	/	-1
Cc1cccc(NC(=O)C2CCCC2)c1	14	i	-5	4	0	9
COCCCNC(=O)CC(NS(=O)(=O)c1ccc(Cl)cc1)c1ccc(OC)cc1 (stereo unspecified)	6	i	-9	5	-4	9
O=S(=O)(NC1Cc2ccccc2C1)c1ccccc1	/	i	/	/	/	/
Cc1cccc(CCNC(=O)CCc2nc(-c3ccccc3F)no2)c1	-5	/	-6	-4	-12	-1
O=C(CNC(=O)c1ccccc1)OC(C(=O)Nc1cc(C(F)(F)F)ccc1Cl)c1ccccc1 (stereo unspecified)	17	i	0	1	4	28*
CCC(Sc1nc2sc(C(=O)OC)c(C)c2c(=O)n1N)C(=O)NCC1CCCO1 (stereo unspecified)	29	i	43*	14	18	-2
CCN(CC)S(=O)(=O)c1cc(C(=O)Nc2nncs2)c(Cl)cc1Cl	3	i	62*	3	15	-4
O=C(NCCCc1ccccc1)c1cc(COc2ccc(F)cc2Cl)on1	/	i	/	/	/	6
CC(=O)c1ccc(NC(=O)C(C)Nc2ccc(Cl)cc2)cc1 (stereo unspecified)	4	i	-7	-4	-9	0
COc1cccc(/C=C2\N=C(C3CCCCC3)OC2=O)c1OC	14	i	/	5	2	20*
CCOC(=O)CC(C#N)c1cn(C)c2ccccc12 (stereo unspecified)	3	i	0	0	-7	28*
CCn1cc(C(=O)NCc2ccc3c(c2)OCO3)c(=O)c2cc(S(=O)(=O)N(C)C)ccc21	12	i	-10	5	55*	18*
N=C(N)c1ccc(Cl)cc1	7	i	1	0	1	1
CCS(=O)(=O)Nc1c(C(=O)OC)[nH]c2ccccc12	23	i	-19	12	-23	-3
Cc1ccc(S(=O)(=O)Nc2ccc(S(=O)(=O)Nc3cc(C)nc(C)n3)cc2)cc1	8	i	-1	1	/	1
O=C(COC(=O)CNC(=O)c1cccc(F)c1)NCCC1=CCCCC1	1	i	-8	-6	-11	22*
CN(C)C1=NCCN1CC1CCCCC1	/	/	/	/	/	1
NS(=O)(=O)c1ccc(N/N=C/c2cn(-c3ccccc3)nc2-c2cccs2)cc1	13	+	-8	4	-8	-4
O=C1c2cccc(OCC(=O)N3N=C(c4cccs4)CC3c3ccc(F)cc3)c2CCN1Cc1cccnc1 (stereo unspecified)	2	+	-6	3	-5	1

High-throughput results (PubChem)
